Assay results taken from ChEMBL document CHEMBL3580656, “Chrodrimanins I and J from the Antarctic Moss-Derived Fungus Penicillium funiculosum GWT2-24” (J Nat Prod, 2015).

Tests used:
K562 = assay: Cytotoxicity against human K562 cells by sulforhodamine B assay; type: functional, cell-based
In short: (§1)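 Four human lines tested (K562, HL-60, HeLa, A-549) with adriamycin as positive control. Potency is expressed as IC50.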

HL-60 = assay: Cytotoxicity against human HL60 cells by sulforhodamine B assay; type: functional, cell-based; in short: as §1
HeLa = assay: Cytotoxicity against human HeLa cells by sulforhodamine B assay; type: functional, cell-based; in short: as §1
A549 = assay: Cytotoxicity against human A549 cells by sulforhodamine B assay; type: functional, cell-based; in short: as §1
Staphylococcus aureus = assay: Antibacterial activity against Staphylococcus aureus; type: functional
Escherichia coli = assay: Antibacterial activity against Escherichia coli; type: functional
Influenza A virus = assay: Antiviral activity against influenza A virus (A/Puerto Rico/8/34(H1N1)) infected in MDCK cells incubated for 48 hrs assessed as inhibition of virus-induced cytopathic effect by crystal violet staining assay; type: functional, organism-based; conditions: A/Puerto Rico/8/1934(H1N1)
In short: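 Ribavirin served as the positive control. The value is reported as an IC50 in μM.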

Structure (SMILES) | IC50 (K562) | IC50 (HL-60) | IC50 (HeLa) | IC50 (A549) | MIC (Staphylococcus aureus) | MIC (Escherichia coli) | IC50 (Influenza A virus)
CC(=O)O[C@@H]1c2c3c(cc(O)c2C(=O)O[C@@H]1C)O[C@@]1(C)[C@@H](O)C[C@H]2C(C)(C)C(=O)C=C[C@]2(C)[C@@H]1C3 | > 50 µM | > 50 µM | > 50 µM | > 50 µM | > 600 µg/mL | > 600 µg/mL | 55 µM
C[C@@H]1Cc2c3c(cc(O)c2C(=O)O1)O[C@@]1(C)[C@@H](O)C[C@H]2C(C)(C)[C@@H](O)CC[C@]2(C)[C@@H]1C3 | > 50 µM | > 50 µM | > 50 µM | > 50 µM | > 600 µg/mL | > 600 µg/mL | 57 µM
C[C@@H]1Cc2c3c(cc(O)c2C(=O)O1)O[C@@]1(C)[C@@H](O)C[C@H]2C(C)(C)C(=O)C=C[C@]2(C)[C@@H]1C3 | > 50 µM | > 50 µM | > 50 µM | > 50 µM | > 600 µg/mL | > 600 µg/mL | 21 µM
C[C@@H]1Cc2c3c(cc(O)c2C(=O)O1)O[C@@]1(C)[C@@H](O)C[C@H]2C(C)(C)C(=O)CC[C@]2(C)[C@@H]1C3 | > 50 µM | > 50 µM | > 50 µM | > 50 µM | > 600 µg/mL | > 600 µg/mL | > 200 µM
CC1(C)C(=O)CC[C@@]2(C)[C@H]1CC[C@]1(C)Oc3cc(O)c4c(c3C[C@@H]21)C[C@@H](O)CC4=O | > 50 µM | > 50 µM | > 50 µM | > 50 µM | > 600 µg/mL | > 600 µg/mL | > 200 µM
CC1(C)C(=O)C=C[C@@]2(C)[C@H]1CC[C@]1(C)Oc3cc(O)c4c(c3C[C@@H]21)C[C@@H](O)CC4=O | > 50 µM | > 50 µM | > 50 µM | > 50 µM | > 600 µg/mL | > 600 µg/mL | > 200 µM
C[C@H]1OC(=O)c2c(O)cc3c(c2[C@H]1O)C[C@H]1[C@@]2(C)C=CC(=O)C(C)(C)[C@@H]2C[C@H](O)[C@]1(C)O3 | > 50 µM | > 50 µM | > 50 µM | > 50 µM | > 600 µg/mL | > 600 µg/mL | > 200 µM
